Here are results for 1 compound from ChEMBL document CHEMBL4017532, “Multifunctional Hybrid Compounds Derived from 2-(2,5-Dioxopyrrolidin-1-yl)-3-methoxypropanamides with Anticonvulsant and Antinociceptive Properties” (J Med Chem, 2017).

In general, ED50 refers to the dose at which the effect has come halfway, by size or by number of responders. As a reminder, the inhibition in vivo is the relative decrease from the control value, in per cent.

For series [1], the system named is Mus musculus. The experiment in a line: Anticonvulsant activity in ip dosed Albino Swiss CD-1 mouse assessed as protection against 32 mA current-induced seizure treated up to 2 hrs prior to 6-Hz current induction measured at time to peak effect. It is filed as functional. The following applies: Swiss CD-1, ip.
Series [2] is described as follows: Retention time of the compound by LC-MS method.
Series [3] relates to Mus musculus. Kind of series: Anticonvulsant activity in Albino Swiss CD-1 mouse assessed as inhibition of pentylenetetrazole-induced seizures by measuring time to peak effect at 100 mg/kg, ip administered up to 2 hrs prior to PTZ induction measured for 30 mins. Type of series: functional.
In series [4] the test system is Mus musculus. The experiment in a line: Anticonvulsant activity in ip dosed Albino Swiss CD-1 mouse assessed as protection against maximal electroshock-induced seizures pretreated up to 2 hrs followed by 50 Hz current induction for […] measured at time to peak effect. Type of series: functional. Conditions: Swiss CD-1, ip. In general terms: In the maximal electroshock model the usual endpoint is tonic extension of the hind limbs.

The species entered for series [5] is Rattus norvegicus. Kind of series: Displacement of [3H]diltiazem from L-type calcium channel diltiazem binding site in rat cerebral cortical membranes at 100 uM after 60 mins. Type of series: cell membranes. The method, boiled down: (§1)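 Radioligand binding was run as a contract service. Percent inhibition of specific labelled-ligand binding was measured at 100 μM test compound, or 200 μM for hERG.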
(Loss of bound radioactivity is the signal in a displacement assay; it reports binding, not function.)

Series [6] concerns Mus musculus. The experiment in a line: Antinociceptive activity in Albino Swiss CD-1 mouse assessed as inhibition of formalin-induced neurogenic pain response administered ip 30 mins before formalin injection measured up to 5 mins. Type of series: functional. Conditions: Swiss CD-1, ip. An outline of the steps:
(§2)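 Male CD-1 mice were given test agents ip 30 min before subcutaneous intraplantar formalin. Doses were 12.5, 25 or 50 mg/kg, or 100, 150 or 200 mg/kg for the reference. Vehicle was 1% Tween 80 at 10 mL/kg. Paw licking time was recorded in phase I (0–5 min) and phase II (15–30 min). Data are mean ± SEM of 8–10 mice, by Dunnett's test. ED50 was obtained by log-probit analysis with 95% confidence limits.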

Series [7] relates to Mus musculus. The experiment in a line: Antiallodynic activity in oxaliplatin-induced Albino Swiss CD-1 mouse model of peripheral neuropathy assessed as elevation in pain sensitivity threshold at 50 mg/kg, ip administered 30 mins prior to oxaliplatin challenge relative to control. It is filed as functional. The method, boiled down:
(§3)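 Male CD-1 mice, 18–25 g, that had developed oxaliplatin-induced tactile allodynia were dosed ip 30 min before testing. Doses were 25, 50 or 100 mg/kg, or 50, 100 or 150 mg/kg for the reference. Vehicle was 1% aqueous Tween 80. Paw-withdrawal force was measured by von Frey filaments. Data are mean ± SEM, analysed by repeated-measures ANOVA with Dunnett's test against oxaliplatin plus vehicle mice.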

Series [8] has as its system Mus musculus. Kind of series: Antinociceptive activity in Albino Swiss CD-1 mouse assessed as inhibition of capsaicin-induced nociception by measuring time spent licking injected paw at 50 mg/kg, ip administered 30 mins mins prior to capsaicin challenge measured for 5 mins relative to control. It is filed as functional. The following applies: Swiss CD-1, ip. The method, boiled down:
(§4)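 Mice (male CD-1, 18–25 g) were pretreated ip 30 min before intraplantar capsaicin. Doses were 25, 50 or 100 mg/kg, or 100, 150 or 200 mg/kg for the reference. Vehicle was 1% Tween 80 at 10 mL/kg. Duration of nociceptive response was scored over 5 min after injection. Data are mean ± SEM of 8–10 mice, by one-way ANOVA with Dunnett's test against vehicle.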

In series [9] the test system is Mus musculus. Kind of series: Anticonvulsant activity in Albino Swiss CD-1 mouse assessed as protection against maximal electroshock-induced seizures at 100 mg/kg, ip pretreated up to 2 hrs followed by 50 Hz current induction for […] relative to control. It is filed as functional.
In series [10] the target is Voltage-gated inwardly rectifying potassium channel KCNH2 (Homo sapiens, UniProt Q12809). Kind of series: Displacement of [3H]astemizole from human hERG expressed in HEK293 cell membrane at 200 uM after 90 mins by liquid scintillation counting. It is filed as cell membranes. Conditions: hek293, 1.5 h. An outline of the steps: as §1
Chain of Voltage-gated inwardly rectifying potassium channel KCNH2 (Q12809 whole entry): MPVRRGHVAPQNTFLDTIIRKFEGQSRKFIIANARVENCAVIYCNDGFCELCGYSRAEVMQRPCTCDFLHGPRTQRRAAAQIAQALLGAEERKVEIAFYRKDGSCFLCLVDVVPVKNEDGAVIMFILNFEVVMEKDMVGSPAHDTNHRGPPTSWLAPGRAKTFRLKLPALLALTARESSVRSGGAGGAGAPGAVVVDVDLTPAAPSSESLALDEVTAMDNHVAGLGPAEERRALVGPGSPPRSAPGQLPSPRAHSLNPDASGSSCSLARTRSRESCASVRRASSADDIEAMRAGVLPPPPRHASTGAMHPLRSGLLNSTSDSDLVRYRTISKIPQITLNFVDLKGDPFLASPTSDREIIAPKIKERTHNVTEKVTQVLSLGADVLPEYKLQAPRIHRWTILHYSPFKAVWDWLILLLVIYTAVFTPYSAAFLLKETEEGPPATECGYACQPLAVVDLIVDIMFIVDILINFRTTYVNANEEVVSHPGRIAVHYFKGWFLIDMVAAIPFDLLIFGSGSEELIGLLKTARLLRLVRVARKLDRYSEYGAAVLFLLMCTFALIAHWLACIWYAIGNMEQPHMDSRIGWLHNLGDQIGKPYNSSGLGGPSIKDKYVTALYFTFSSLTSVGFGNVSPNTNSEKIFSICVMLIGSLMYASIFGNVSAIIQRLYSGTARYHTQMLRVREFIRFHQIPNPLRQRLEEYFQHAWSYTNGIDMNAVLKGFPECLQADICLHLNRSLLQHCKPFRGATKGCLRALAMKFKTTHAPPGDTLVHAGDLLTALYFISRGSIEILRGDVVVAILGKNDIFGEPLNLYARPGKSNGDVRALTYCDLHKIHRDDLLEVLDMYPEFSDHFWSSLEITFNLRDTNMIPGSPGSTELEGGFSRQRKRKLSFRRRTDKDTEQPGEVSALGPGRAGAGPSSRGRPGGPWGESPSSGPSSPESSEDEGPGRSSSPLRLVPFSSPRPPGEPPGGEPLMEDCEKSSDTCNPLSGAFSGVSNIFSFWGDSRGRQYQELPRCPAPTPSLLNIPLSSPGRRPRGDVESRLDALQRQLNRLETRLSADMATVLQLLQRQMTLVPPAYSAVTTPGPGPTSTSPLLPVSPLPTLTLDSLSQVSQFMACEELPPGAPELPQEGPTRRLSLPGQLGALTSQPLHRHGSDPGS
Series [11] has as its system Mus musculus. The experiment in a line: Analgesic activity in Albino Swiss CD-1 mouse assessed as increase in pain response latency administered at 150 mg/kg, ip treated up to 90 mins prior to tet by hot plate assay. Type of series: functional, organism-based. The method, boiled down:
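Male CD-1 mice, 18–25 g, 6–12 per group, given test agents as 1% aqueous Tween 80 suspension ip. Doses were 50, 100 or 150 mg/kg, with morphine hydrochloride at 4 mg/kg as reference. Mice were placed on the hot plate 15, 30, 45, 60 and 90 min after dosing, and latency to pain reaction was recorded.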
(Hot-plate and tail-flick tests time the reaction to a heat stimulus.)

Series [12] has as its system Mus musculus. Kind of series: Antiallodynic activity in oxaliplatin-induced Albino Swiss CD-1 mouse model of peripheral neuropathy assessed as elevation in pain sensitivity threshold at […], ip administered 30 mins prior to oxaliplatin challenge relative to control. It is filed as functional.
Series [13] has as its system Mus musculus. The experiment in a line: Antiallodynic activity in oxaliplatin-induced Albino Swiss CD-1 mouse model of peripheral neuropathy assessed as elevation in pain sensitivity threshold at 25 mg/kg, ip administered 30 mins prior to oxaliplatin challenge relative to control. Type of series: functional. An outline of the steps: as §3
The species named for series [14] is Mus musculus. The experiment in a line: Potency index, ratio of valproic acid ED50 to compound ED50 for protection against pentylenetetrazole-induced seizures in Albino Swiss CD-1 mouse. Type of series: functional.
Series [15] relates to Mus musculus. Kind of series: Protection index, ratio of TD50 for neurotoxicity in ip dosed Albino Swiss CD-1 mouse to ED50 for ip dosed pentylenetetrazole induced seizure Albino Swiss CD-1 mouse model. The method, boiled down:
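Acute neurological toxicity after ip dosing (1% Tween 80 suspension) was assessed in the mouse chimney test. TD50 with 95% confidence limits was derived by probit analysis. Protective index is TD50 from the chimney test divided by ED50 from the MES, scPTZ or 6 Hz test.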

The species entered for series [16] is Rattus norvegicus. The experiment in a line: Displacement of [3H]CGP 39653 from NMDA receptor in rat cerebral cortex at 100 uM after 60 mins by liquid scintillation counting. An outline of the steps:
as §1

Series [17] relates to Mus musculus. The experiment in a line: Toxicity in Albino Swiss CD-1 mouse assessed as motor coordination impairment at 50 to 150 mg/kg, ip by rotarod test. Type of series: organism-based. Conditions: in vivo.
For series [18], the system named is Mus musculus. The experiment in a line: Antiallodynic activity in oxaliplatin-induced Albino Swiss CD-1 mouse model of peripheral neuropathy assessed as elevation in pain sensitivity threshold at 100 mg/kg, ip administered 30 mins prior to oxaliplatin challenge relative to control. Type of series: functional. The method, boiled down: as §3
In series [19] the test system is Mus musculus. The experiment in a line: Antinociceptive activity in Albino Swiss CD-1 mouse assessed as inhibition of capsaicin-induced nociception by measuring time spent licking injected paw at 100 mg/kg, ip administered 30 mins mins prior to capsaicin challenge measured for 5 mins relative to control. It is filed as functional. The following applies: Swiss CD-1, ip. An outline of the steps: as §4

The species named for series [20] is Rattus norvegicus. The experiment in a line: Displacement of [3H]GABA from GABA transporter in rat cerebral cortex at 100 uM by liquid scintillation spectrometry. An outline of the steps: as §1
Series [21] has as its system Mus musculus. Kind of series: Antiallodynic activity in oxaliplatin-induced Albino Swiss CD-1 mouse model of peripheral neuropathy assessed as elevation in pain sensitivity threshold administered ip 30 mins prior to oxaliplatin challenge. Type of series: functional, organism-based. The method, boiled down: as §3
Series [22] is filed under the species Rattus norvegicus. Kind of series: Displacement of omega[125I]conotoxin from N-type calcium channel in rat cerebral cortex at 100 uM by scintillation spectrophotometry. The method, boiled down:
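Run commercially by an outside contract lab, with the compound tested at 100 μM. The read-out was percent inhibition of binding of the radiolabelled ligand, reported as compound binding.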

Series [23] relates to Mus musculus. The experiment in a line: Antinociceptive activity in Albino Swiss CD-1 mouse assessed as inhibition of formalin-induced inflammatory pain response administered ip 30 mins before formalin injection measured after 15 to 30 mins. Type of series: functional. Conditions: Swiss CD-1, ip. An outline of the steps: as §2

Active and inactive are the calls of the source.

For the compound `COCC(C(=O)N1CCN(c2ccc(C(F)(F)F)cc2)CC1)N1C(=O)CCC1=O` (stereo not drawn), the ED50 is 22.4 to 26.9 mg/kg in the series on Mus musculus [1], 79.5 to 83.3 mg/kg in the series on Mus musculus [4], 26 mg/kg with Mus musculus [6] and 5.1 mg/kg with Mus musculus [23]. Besides, the Retention time in series [2] is 6.11 min. For the same compound, the Time in the series with Mus musculus [3] stood at 0.5 h. The inhibition result in the series filed under Rattus norvegicus [5], in the series listed under Rattus norvegicus [16], in the series listed under Rattus norvegicus [20] and in the series listed under Rattus norvegicus [22] was “inactive” each time. The Activity with Mus musculus [7] was 121%; in the series on Mus musculus [9] it was 75 - 100%; in the series on Mus musculus [12] it was 122%; in the series with Mus musculus [13], 112.6%; in the series with Mus musculus [17], “Non-Toxic”; in the series with Mus musculus [18], 149.2%. In addition, the Activity entry in the series on Mus musculus [21] was “Dose-dependent effect”. Moreover, in the series on Mus musculus [8], the inhibition in vivo at 50 mg/kg stood at 32.7%. In addition, the “inhibition (INH)” value in series [10] is on record as “Not Active”. In addition, the outcome with Mus musculus [11] was inactive. Moreover, the “Ratio ED50” value in the series listed under Mus musculus [14] amounted to 2. The “Ratio TD50/ED50” value in the series on Mus musculus [15] is 1.6. Moreover, the inhibition in vivo at 100 mg/kg in the series with Mus musculus [19] was determined as 59.3%.
